Results as given in publication PMC3458564 (Nucleic Acids Research, 2012).
Where a name gives a salt, the structure may show the parent alone.

Columns and labels:
NS3h = target: T1, NS3h (Hepatitis C virus genotype 1b, UniProt Q9WMX2); assay: NS3h ATP hydrolysis; assay type: biochemical; settings: preliminary
T1 sequence (Q9WMX2 1193-1657 limits assumed): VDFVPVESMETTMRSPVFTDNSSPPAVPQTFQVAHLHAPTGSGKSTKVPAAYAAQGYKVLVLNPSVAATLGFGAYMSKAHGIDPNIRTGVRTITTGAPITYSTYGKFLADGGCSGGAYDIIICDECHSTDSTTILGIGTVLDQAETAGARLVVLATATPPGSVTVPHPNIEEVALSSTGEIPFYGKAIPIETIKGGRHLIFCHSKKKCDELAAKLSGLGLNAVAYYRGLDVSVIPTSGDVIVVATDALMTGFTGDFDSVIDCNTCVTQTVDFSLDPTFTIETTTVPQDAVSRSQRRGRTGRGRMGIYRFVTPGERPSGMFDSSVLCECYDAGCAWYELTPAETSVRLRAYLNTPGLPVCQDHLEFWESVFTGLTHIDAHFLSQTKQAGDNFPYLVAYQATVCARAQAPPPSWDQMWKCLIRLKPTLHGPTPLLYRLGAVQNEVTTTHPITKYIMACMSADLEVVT

[1] = Cell Titer-Glo cell viability assay; assay type: cell-based; settings: human, Huh-7.5 cells
Outline: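 Huh-7.5 cells carrying a stable HCV Renilla luciferase replicon, seeded at 10 000 cells/well, attached 4–5 h in DMEM with 10% FBS, glutamine, penicillin/streptomycin and non-essential amino acids. Test compound added in DMSO (0.5% final). Incubated 72 h at 37°C, 5% CO2. Cells washed, lysed by shaking in medium plus CellTiter-Glo, 30 min at 23°C. Luminescence read 1 s, normalized to DMSO-only. Triplicates.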

HCV NS3h [2] = target: T2, HCV NS3h (Hepatitis C virus genotype 1b, UniProt Q9WMX2); assay: NS3h molecular beacon-based helicase assay; assay type: biochemical; settings: for IC50: n=3
[3] = tested on: HCV RLuc replicon in Huh7.5 cells; assay: HCV Renilla luciferase subgenomic replicon assay; assay type: cell-based; settings: Hepatitis C virus, Huh7.5, 72 h, read-out: HCV replicon IC50 ± SD
E. coli SSB = E. coli SSB (Escherichia coli, UniProt P0AGE0); assay: Escherichia coli SSB FP assay; assay type: binding
E. coli SSB, sequence (P0AGE0 2-178 limits assumed): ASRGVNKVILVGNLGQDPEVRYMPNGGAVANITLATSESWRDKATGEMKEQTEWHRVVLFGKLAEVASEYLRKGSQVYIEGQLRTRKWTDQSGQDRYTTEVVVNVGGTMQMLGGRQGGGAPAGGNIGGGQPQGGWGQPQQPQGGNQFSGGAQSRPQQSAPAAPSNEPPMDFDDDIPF

HCV NS3h [4] = target: T2, HCV NS3h; assay: biochemical; assay type: binding; settings: for Cy5-dT15-NS3h Binding % Inhibition (LOPAC screen): LOPAC samples at 100 µM, 100 µM
SSB = SSB (Escherichia coli, UniProt P0AGE0 1-178); assay: fluorescence polarization
SSB, sequence (P0AGE0 whole entry): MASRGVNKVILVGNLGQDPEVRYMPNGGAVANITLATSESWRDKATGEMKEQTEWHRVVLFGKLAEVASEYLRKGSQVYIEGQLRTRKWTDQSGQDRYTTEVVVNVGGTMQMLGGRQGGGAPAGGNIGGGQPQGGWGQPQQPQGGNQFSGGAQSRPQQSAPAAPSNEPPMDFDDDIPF

[5] = NS3h helicase assays DNA IC50 ± SD, DNA substrate
[6] = NS3h helicase assays RNA IC50 ± SD, RNA substrate

O=C(O)C1=CC(=C(c2ccc(O)c(C(=O)O)c2)c2ccc(O)c(C(=O)O)c2)C=CC1=O [ATA, aurintricarboxylic acid]
ability of NS3h to cleave ATP in the absence of DNA or RNA (NS3h): inhibits | CC50 at 72 h [1]: > 100 µM | IC50 (HCV NS3h [2]; [5]): 0.6 ± 0.1 µM | IC50 (HCV NS3h [2]; [6]): 0.8 ± 0.2 µM | IC50 [3]: 98 ± 30 µM | IC50 (E. coli SSB): 1 ± 0.1 µM | IC50 (HCV NS3h [4]): 1.4 ± 0.1 µM | Cy5-dT15-NS3h Binding % Inhibition (LOPAC screen) (HCV NS3h [4]): more than 60%

CN1CCN(c2ccc3[nH]c(-c4ccc5[nH]c(-c6ccc(O)cc6)nc5c4)nc3c2)CC1 [H33258]
effect on FP-based NS3h binding assay (HCV NS3h [4]): increased polarization

CCCN(CCCN(C)C)c1cc(/C=C2/Sc3ccccc3N2C)c2ccccc2[n+]1-c1ccccc1 [SYBR green I]
effect on MBHA (HCV NS3h [2]): inhibit

Cc1ccc(C(=O)Nc2ccc(S(=O)(=O)O)c3cc(S(=O)(=O)O)cc(S(=O)(=O)O)c23)cc1NC(=O)c1cccc(NC(=O)Nc2cccc(C(=O)Nc3cc(C(=O)Nc4ccc(S(=O)(=O)O)c5cc(S(=O)(=O)O)cc(S(=O)(=O)O)c45)ccc3C)c2)c1 [Suramin, suramin sodium salt]
CC50 at 72 h [1]: > 50 µM | IC50 (HCV NS3h [2]; [5]): 3.7 ± 0.7 µM | IC50 (HCV NS3h [2]; [6]): 8.9 ± 2 µM | IC50 [3]: 38 ± 9.3 µM | IC50 (E. coli SSB): 0.3 µM | IC50 (HCV NS3h [4]): 3.6 ± 0.3 µM | Cy5-dT15-NS3h Binding % Inhibition (LOPAC screen) (HCV NS3h [4]): more than 60%

CN1/C(=C/C=C/c2cc[n+](CCC[N+](C)(C)C)c3ccccc23)Sc2ccccc21.[I-].[I-] [TO-PRO3]
effect on FP-based NS3h binding assay (HCV NS3h [4]): increased polarization

CC(=O)NCC(=O)O.CC(=O)NCC(=O)O.N=C(N)c1ccc(N=NNc2ccc(C(=N)N)cc2)cc1 [berenil]
effect on MBHA (HCV NS3h [2]): inhibit

Cn1cc(NC(=O)c2cc(NC(=O)CN=C(N)N)cn2C)cc1C(=O)NCCC(=N)N [netropsin]
effect on MBHA (HCV NS3h [2]): inhibit

Nc1ccc2cc3ccc(N)cc3nc2c1 [proflavin]
effect on MBHA (HCV NS3h [2]): inhibit

Nc1ncnc2c1ncn2[C@@H]1O[C@H](COP(=O)(O)CP(=O)(O)OP(=O)([O-])[O-])[C@H](O)C1O.[Li+].[Li+] (stereo partly drawn) [α,β-methylene ATP, alpha,beta-Methylene adenosine 5'-triphosphate dilithium]
effect on FP-based NS3h binding assay (HCV NS3h [4]): did not inhibit

TTTTTTTTTTTTTTT (ssDNA) [Cy5-dT15]
apparent K (half saturation) (SSB): 9.6 ± 2 nM
